The source made the active and inactive calls. The rule behind the calls is not given here.
What was measured:
Enterobacter cloacae [1] = experiment: Synergistic antibacterial activity against carbapenem-resistant Enterobacter cloacae isolate 28 harboring TEM-1 and SHV-12 assessed as fractional inhibitory concentration index in presence of meropenem by CLSI protocol based assay; type: functional
Procedure, shortened: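 FIC index from MICs of compound alone, meropenem alone, and the 1:1 (mass) compound–meropenem combination, read by eye after overnight incubation in a CLSI-based assay. FIC index = MICcombo/MICcpd + MICcombo/MICMem. FIC index ≤0.5 counted as synergy. At least triplicate assays. Clinical NDM-1 isolates for 17-39; E. coli TG1 carrying the IncX3 blaNDM-1 plasmid for 15.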

[2] = target: Metallo-beta-lactamase type 2 (Klebsiella pneumoniae) (UniProt C7C422); experiment: (§1) Inhibition of wild type N-terminal His6-tagged Klebsiella pneumoniae NDM-1 expressed in Escherichia coli BL21 using nitrocefin as substrate measured after 30 mins
Procedure, shortened: (§2)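 1 nM purified His6-NDM-1 was mixed with varying compound concentrations in 50 mM phosphate buffer ± 50 µM ZnSO4 with BSA. Nitrocefin was added at 7× Km and velocity read at 482 nm, in triplicate. ln(% residual activity) versus incubation time gave kobs, which was fitted hyperbolically against concentration for KI and kinact.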

[3] = target: T1, Metallo-beta-lactamase type 2 (Klebsiella pneumoniae, UniProt C7C422); experiment: as §1; procedure, shortened: as §2
Enterobacter cloacae [4] = experiment: Potentiation of meropenem-induced antibacterial activity against carbapenem-resistant Enterobacter cloacae isolate 22 harboring CTX-M-14, TEM-1 and SHV-12 assessed as meropenem MIC by CLSI protocol based assay (Rvb >= 128 ug/ml); type: functional
Morganella morganii = experiment: Potentiation of meropenem-induced antibacterial activity against carbapenem-resistant Morganella morganii isolate 26 assessed as meropenem MIC by CLSI protocol based assay (reference value: 64 ug/ml); type: functional
L929 [5] = experiment: Cytotoxicity against mouse L929 cells assessed as increase in cell viability at 2 mg/ml measured after 48 hrs by MTT assay; type: cell-based; conditions: l929, 48 h
Procedure, shortened: (§3)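 MTT assay. HeLa or L929 cells were seeded at 1×10^4/well in DMEM with 10% FBS and grown 12 h at 37 °C. They were exposed to 0.13–2 mg/mL compound (DMSO stock) for 48 h, then given 0.5 mg/mL MTT for 3 h at 37 °C. Formazan was dissolved in DMSO and read at 490 nm. Survival % was blank-corrected against the 0.5% DMSO medium control.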

Escherichia coli = experiment: Growth inhibition of carbapenem-resistant Escherichia coli isolate 06 harboring CTX-M-14, CTX-M-3 and SHV-12 by CLSI protocol based assay; type: functional
[6] = target: Metallo-beta-lactamase type 2 (Klebsiella pneumoniae) (UniProt C7C422); experiment: Inhibition of wild type N-terminal His6-tagged Klebsiella pneumoniae NDM-1 expressed in Escherichia coli BL21 assessed as ratio of Kinact/Ki using nitrocefin as substrate measured after 30 mins; procedure, shortened: as §2
[7] = target: T1, Metallo-beta-lactamase type 2; experiment: Inhibition of wild type N-terminal His6-tagged Klebsiella pneumoniae NDM-1 expressed in Escherichia coli BL21 assessed as inhibition constant using nitrocefin as substrate measured after 30 mins; procedure, shortened: as §2
[8] = target: Metallo-beta-lactamase type 2 (Klebsiella pneumoniae) (UniProt C7C422); experiment: Inhibition of wild type N-terminal His6-tagged Klebsiella pneumoniae NDM-1 expressed in Escherichia coli BL21 assessed as loss of zinc ion at enzyme active site leading to formation of compound-intact protein complex after 20 mins by ESI-MS analysis
Procedure, shortened: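 Native mass analysis: 20 µM purified NDM-1 plus equimolar compound in 20 mM ammonium acetate, 20 min, then infused into nano-ESI source (spray ~20 min at 150 V). Adduct formation and zinc content were read from protein mass.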

Citrobacter freundii [9] = experiment: Synergistic antibacterial activity against carbapenem-resistant Citrobacter freundii isolate 35 harboring CTX-M-3, KPC-2 and SHV-12 assessed as fractional inhibitory concentration index in presence of meropenem by CLSI protocol based assay; type: functional
Klebsiella oxytoca = experiment: Growth inhibition of carbapenem-resistant Klebsiella oxytoca isolate 16 harboring SHV-12 by CLSI protocol based assay; type: functional
Enterobacter cloacae [10] = experiment: Growth inhibition of carbapenem-resistant Enterobacter cloacae isolate 08 harboring CTX-M-14, TEM-1 and SHV-12 by CLSI protocol based assay; type: functional
Citrobacter freundii [11] = experiment: Growth inhibition of carbapenem-resistant Citrobacter freundii isolate 05 harboring SHV-12 by CLSI protocol based assay; type: functional
Enterobacter cloacae [12] = experiment: Potentiation of meropenem-induced antibacterial activity against carbapenem-resistant Enterobacter cloacae isolate 10 harboring CTX-M-14, TEM-1 and SHV-12 assessed as meropenem MIC by CLSI protocol based assay (reference value: 64 ug/ml); type: functional
HeLa [13] = experiment: Cytotoxicity against human HeLa cells assessed as increase in cell viability at 2 mg/ml measured after 48 hrs by MTT assay; type: cell-based; procedure, shortened: as §3
[14] = target: Metallo-beta-lactamase type 2 (Klebsiella pneumoniae) (UniProt C7C422); experiment: Time dependent inhibition of wild type N-terminal His6-tagged Klebsiella pneumoniae NDM-1 expressed in Escherichia coli BL21 assessed as residual activity using nitrocefin as substrate
Procedure, shortened: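 Purified NDM-1 (residues G36–R270, N-terminal His6, expressed in E. coli BL21), 1 nM, mixed with varying inhibitor concentrations in 50 mM phosphate buffer with or without 50 µM ZnSO4, plus BSA. Nitrocefin at 7×Km was the substrate, read at 482 nm. Residual activity was followed against preincubation time, fitted as pseudo-first-order to give KI and kinact. Triplicate assays.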

L929 [15] = experiment: Cytotoxicity against mouse L929 cells assessed as increase in cell viability at 0.13 to 2 mg/ml measured after 48 hrs by MTT assay relative to control; type: cell-based; conditions: l929, 48 h, dose 0.13-2 mg/ml; procedure, shortened: as §3
L929 [16] = experiment: Cytotoxicity against mouse L929 cells assessed as effect on morphological changes at 0.13 to 2 mg/ml by microscopic analysis; type: cell-based; conditions: dose 0.13-2 mg/ml
Procedure, shortened: (§4)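 HeLa and L929 cells were examined by microscopy for morphological change after incubation with compound at the MTT-assay concentrations.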

[17] = target: Metallo-beta-lactamase type 2 (Klebsiella pneumoniae) (UniProt C7C422); experiment: Inhibition of wild type N-terminal His6-tagged Klebsiella pneumoniae NDM-1 expressed in Escherichia coli BL21 assessed as residual activity preincubated for 20 mins by rapid high dilution method relative to control
Procedure, shortened: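 Reversibility was tested by rapid high dilution: NDM-1 was preincubated 20 min with compound, then diluted. Residual nitrocefin hydrolysis was compared with an enzyme control lacking compound.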

HeLa [18] = experiment: Cytotoxicity against human HeLa cells assessed as effect on morphological changes at 0.13 to 2 mg/ml by microscopic analysis; type: cell-based; conditions: dose 0.13-2 mg/ml; procedure, shortened: as §4
Enterobacter cloacae [19] = experiment: Growth inhibition of carbapenem-resistant Enterobacter cloacae isolate 10 harboring CTX-M-14, TEM-1 and SHV-12 by CLSI protocol based assay; type: functional
HeLa [20] = experiment: Cytotoxicity against human HeLa cells assessed as increase in cell viability at 0.13 to 2 mg/ml measured after 48 hrs by MTT assay relative to control; type: cell-based; conditions: dose 0.13-2 mg/ml; procedure, shortened: as §3
Enterobacter cloacae [21] = experiment: Potentiation of meropenem-induced antibacterial activity against NDM-1 producing Enterobacter cloacae isolate 10 infected in Galleria mellonella assessed as increase in larvae survival at 10 mg/kg pretreated for 1hr with compound followed by bacterial infection and measured after 48 hrs (reference value: 20 %); type: functional; conditions: time 49 hrs
[22] = Covalent inhibition of Escherichia coli NDM-1 using nitrocefin as substrate

Metallo-beta-lactamase type 2 (Klebsiella pneumoniae), sequence (C7C422 whole entry, the tested form may be a part): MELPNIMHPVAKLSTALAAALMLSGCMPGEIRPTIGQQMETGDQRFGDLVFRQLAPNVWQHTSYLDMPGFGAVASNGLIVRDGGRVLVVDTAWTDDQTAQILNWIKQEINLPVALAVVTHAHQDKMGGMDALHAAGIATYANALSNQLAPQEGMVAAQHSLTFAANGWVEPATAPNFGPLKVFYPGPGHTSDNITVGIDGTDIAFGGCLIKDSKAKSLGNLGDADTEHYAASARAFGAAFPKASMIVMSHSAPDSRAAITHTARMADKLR
T1 sequence (C7C422 whole entry): as the sequence (C7C422 whole entry, the tested form may be a part) above

CC(C)(C)OC(=O)NCCn1[se]c2ccccc2c1=O
fractional inhibitory concentration index (FICI) (Enterobacter cloacae [1]): 0.16
inhibition [2]: Dose-dependent effect
IC50 [3]: 13 µM
MIC (Enterobacter cloacae [4]): 16 µg/mL
MIC (Morganella morganii): 2 µg/mL
Activity (L929 [5]): Non-Toxic
MIC (Escherichia coli): ≥ 128 µg/mL
Ratio [6]: 0.067 mM⁻¹ s⁻¹
Ki [7]: 17 µM
inhibition [8]: Active
fractional inhibitory concentration index (FICI) (Citrobacter freundii [9]): 0.13
MIC (Klebsiella oxytoca): ≥ 128 µg/mL
MIC (Enterobacter cloacae [10]): ≥ 128 µg/mL
MIC (Citrobacter freundii [11]): ≥ 128 µg/mL
MIC (Enterobacter cloacae [12]): 8 µg/mL
Activity (HeLa [13]): Non-Toxic
Activity [14]: 11%
Activity (L929 [15]): 70%
Activity (L929 [16]): Non-Toxic
Activity [17]: 40%
Activity (HeLa [18]): Non-Toxic
MIC (Enterobacter cloacae [19]): ≥ 128 µg/mL
Activity (HeLa [20]): 70%
Activity (Enterobacter cloacae [21]): 60%

O=c1c2ccccc2[se]n1-c1ccccc1 [EBSELEN]
fractional inhibitory concentration index (FICI) (Enterobacter cloacae [1]): 2.5
MIC (Enterobacter cloacae [4]): ≥ 128 µg/mL
MIC (Morganella morganii): 64 µg/mL
MIC (Escherichia coli): ≥ 128 µg/mL
fractional inhibitory concentration index (FICI) (Citrobacter freundii [9]): 0.5
MIC (Klebsiella oxytoca): ≥ 128 µg/mL
MIC (Enterobacter cloacae [10]): ≥ 128 µg/mL
MIC (Citrobacter freundii [11]): ≥ 128 µg/mL
MIC (Enterobacter cloacae [12]): 64 µg/mL
MIC (Enterobacter cloacae [19]): ≥ 128 µg/mL
Ki [22]: 0.38 µM

— ChEMBL document CHEMBL4673212, “Investigation of synergistic antimicrobial effects of the drug combinations of meropenem and 1,2-benzisoselenazol-3(2H)-one derivatives on carbapenem-resistant Enterobacteriaceae producing NDM-1” (Eur J Med Chem, 2018)
